Shown is part of a subset that was picked to be rich in hits.
A1 apoptosis 2 = blocks A1, raising caspase activity | caspase activation, % (no concentration beside the values) | MEF A1-2A-BIM cells, caspase-Glo luminescence, 3 h; percent of clofoctol response, DMSO zero | 24,000 tested, under 10 active; in the data active = caspase activation above about 5.9%
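Material: mouse embryonic fibroblasts co-expressing A1 and BIM (A1-2A-BIM), primed for A1 dependence / Quantity: 2500 cells/well / Buffer or medium: RPMI-1640 growth medium with 10% FBS / Doses: 50 nL compound per well, pinned / Schedule: 3 h compound exposure at 37 °C / Signal: Caspase-Glo luminescence (DEVD substrate) / Measure: Caspase-3/7 activation, seen as rise in luminescence signal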
INS-1E rescue = rescue of cytokine-induced death in INS-1E beta cells. INS-1E cytokine-induced death, ATP luminescence, 48 h; normalised: neutral wells 0, positive control 100. protection from cytokine-induced ATP loss, % at 10 µM. hit rate 0.1% among 20,000;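 active = mean replicate protection from cytokine-induced ATP loss at least 50% and at least 75% of replicates each reaching 50%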
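Assay system: INS-1E rat cells / Quantity: 8000 cells per well / Medium: RPMI without phenol red, 5% FBS / Probe or stimulus: three-cytokine cocktail (IFN-γ, TNF-α, IL-1β) / Dosing: one compound concentration, pin transfer / Timing: 48 h co-treatment, 10 min post-lysis read / Technique: CellTiter-Glo luminescence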
T cruzi intra = inhibitors of intracellular Trypanosoma cruzi. intracellular Trypanosoma cruzi in host cells, plate reader. activity score (inhibition), % at 5.01 µM. hit rate 4.9% among 22,000; in the data active = activity score above about 55%;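 note: parasites and compound incubated about four days before reading; 0% = median of neutral control wells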
An asterisk follows results filed as active; ? = inconclusive; . = not tested or not shown.

SMILES | A1 apoptosis 2 | INS-1E rescue | T cruzi intra
C[C@@H]1CN([C@H](C)CO)C(=O)Cc2cc(NS(=O)(=O)c3ccccc3)ccc2O[C@@H]1CN(C)Cc1ccc(Oc2ccccc2)cc1 | -1 | -23 | 71*
C[C@@H]1CCCCO[C@@H](CN(C)Cc2ccc(Cl)c(Cl)c2)[C@@H](C)CN([C@H](C)CO)C(=O)c2cc(NC(=O)Nc3ccc(C(F)(F)F)cc3)ccc2O1 | . | -18 | 76*
C[C@@H]1CN([C@H](C)CO)C(=O)c2cccc(NC(=O)Nc3ccc(C(F)(F)F)cc3)c2O[C@H]1CN(C)C(=O)Nc1ccc2c(c1)OCO2 | 0 | -56 | 66*
COc1ccc(S(=O)(=O)Nc2ccc3c(c2)C(=O)N([C@H](C)CO)C[C@H](C)[C@H](CN(C)C(=O)Nc2ccc(C(F)(F)F)cc2)OCCCC[C@@H](C)O3)cc1 | -1 | -19 | 65*
C[C@H]1CN([C@@H](C)CO)C(=O)c2cccc(NC(=O)CCCCCC(=O)Nc3ccccc3N)c2O[C@@H]1CN(C)Cc1ccc2c(c1)OCO2 | . | 19 | 72*
C[C@H](CO)N1C[C@H](C)[C@@H](CN(C)S(=O)(=O)c2ccc(F)cc2)Oc2c(NC(=O)c3nc4ccccc4s3)cccc2C1=O | . | -13 | ?
C[C@@H]1CN([C@H](C)CO)C(=O)c2cccc(NC(=O)c3ccncc3)c2O[C@H]1CN(C)Cc1ccc(C(=O)Nc2ccccc2N)cc1 | 0 | 0 | 9
Cc1ccccc1S(=O)(=O)N(C)C[C@H]1OCc2cn(nn2)CCCC(=O)N([C@H](C)CO)C[C@H]1C | 0 | . | -1
C[C@@H]1CCCCO[C@@H](CN(C)Cc2ccncc2)[C@H](C)CN([C@@H](C)CO)C(=O)c2cc(NC(=O)CCCN(C)C)ccc2O1 | 0 | . | .
C[C@@H]1CN([C@@H](C)CO)C(=O)Cc2cc(NC(=O)Nc3ccc(C(F)(F)F)cc3)ccc2O[C@@H]1CN(C)Cc1ccc(Cl)c(Cl)c1 | . | -37 | 57*
C[C@@H]1CN([C@@H](C)CO)C(=O)c2cccc(NC(=O)CCCCCC(=O)Nc3ccccc3N)c2O[C@@H]1CN(C)S(=O)(=O)c1ccc(Cl)cc1 | 0 | -18 | 56*
Cc1ccc(S(=O)(=O)Nc2ccc3c(c2)CC(=O)N([C@@H](C)CO)C[C@H](C)[C@H](CN(C)Cc2ccc4c(c2)OCO4)O3)cc1 | 1 | 3 | -9
C[C@H](CO)N1C[C@H](C)[C@H](CN(C)Cc2ccc(C(=O)Nc3ccccc3N)cc2)Oc2ccc(NS(C)(=O)=O)cc2CC1=O | . | 6 | 44
COc1ccc(-c2cnc3c(c2)C(=O)N([C@H](C)CO)C[C@H](C)[C@H](CN(C)C(=O)NC2CCCCC2)O3)cc1 | 1 | . | -26
C[C@H]1CN([C@@H](C)CO)C(=O)c2cccc(NC(=O)c3ccncc3)c2O[C@@H]1CN(C)Cc1ccc(C(=O)O)cc1 | 0 | 17 | -14
COc1ccc(NC(=O)N(C)C[C@H]2Oc3c(NC(=O)Nc4c(C)noc4C)cccc3C(=O)N([C@H](C)CO)C[C@H]2C)cc1 | 0 | 3 | -26
O=C(CCCCCC(=O)Nc1ccccc1O)N/N=C/[C@H](O)[C@@H](O)[C@H](O)[C@H](O)CO[C@H]1O[C@H](CO)[C@H](O)[C@H](O)[C@H]1O | 0 | . | .
C[C@@H]1CN([C@H](C)CO)C(=O)Cc2cc(NS(=O)(=O)c3ccc(F)cc3)ccc2O[C@@H]1CN(C)Cc1ccc(Oc2ccccc2)cc1 | 0 | -32 | 69*
C[C@@H]1CN([C@@H](C)CO)C(=O)c2cccc(NC(=O)CCCCCC(=O)Nc3ccccc3N)c2O[C@H]1CN(C)Cc1ccc(Oc2ccccc2)cc1 | 0 | -3 | 84*
C[C@@H]1CN([C@H](C)CO)C(=O)Cc2cc(NC(=O)CCC(F)(F)F)ccc2O[C@@H]1CN(C)Cc1ccc(Oc2ccccc2)cc1 | 1 | -72 | 63*
C[C@@H]1CN([C@H](C)CO)C(=O)c2cccc(NC(=O)CCCCCC(=O)Nc3ccccc3N)c2O[C@H]1CN(C)Cc1ccc(Cl)c(Cl)c1 | -2 | . | .
C[C@H]1CN([C@@H](C)CO)C(=O)Cc2cc(NC(=O)Cc3cn(C)c4ccccc34)ccc2O[C@@H]1CN(C)Cc1ccc(-c2ccccc2)cc1 | . | -25 | 74*
C[C@@H]1CN([C@@H](C)CO)C(=O)c2cc(NC(=O)Nc3ccc4c(c3)OCO4)ccc2O[C@@H](C)CCCCO[C@H]1CN(C)CC1CCCCC1 | 1 | . | .
COc1ccc(S(=O)(=O)N(C)C[C@H]2Oc3c(NC(=O)c4ccc(-c5nccs5)cc4)cccc3C(=O)N([C@H](C)CO)C[C@@H]2C)cc1 | -1 | 10 | 16
C[C@@H]1CN([C@H](C)CO)C(=O)c2cccc(NC(=O)c3ccc(-c4nccs4)cc3)c2O[C@H]1CN(C)Cc1ccc(Cl)c(Cl)c1 | 2 | -22 | 47
SMILES | A1 apoptosis 2 | INS-1E rescue | T cruzi intra
C[C@H](CO)N1C[C@H](C)[C@@H](CN(C)Cc2ccc3c(c2)OCO3)Oc2c(NC(=O)c3ccncc3)cccc2C1=O | 0 | 15 | 76*
Cc1ccc(S(=O)(=O)N(C)C[C@@H]2Oc3ncc(-c4cccc(C(F)(F)F)c4)cc3C(=O)N([C@H](C)CO)C[C@@H]2C)cc1 | 0 | . | 61*
COc1ccc(NC(=O)N(C)C[C@H]2Oc3ccc(NC(=O)Nc4ccc(C(F)(F)F)cc4)cc3C(=O)N([C@@H](C)CO)C[C@@H]2C)cc1 | 1 | 7 | -6
Cc1noc(C)c1NC(=O)N(C)C[C@H]1Oc2ccc(NC(=O)CCCN(C)C)cc2C(=O)N([C@H](C)CO)C[C@H]1C | 1 | 4 | 4
Cc1noc(C)c1S(=O)(=O)N(C)C[C@@H]1Oc2ccc(NC(=O)NC(C)C)cc2CC(=O)N([C@@H](C)CO)C[C@H]1C | -1 | . | .
C[C@@H]1CN([C@@H](C)CO)C(=O)c2cc(NC(=O)Nc3cccc4ccccc34)ccc2O[C@@H]1CN(C)Cc1ccc(Oc2ccccc2)cc1 | 0 | -57 | 57*
CC(C)=CCC[C@@H](C)C/C=N/NC(=O)CCCCCC(=O)NO | 0 | . | .
C[C@H](CO)N1C[C@H](C)[C@H](CN(C)S(=O)(=O)c2ccccc2)OCc2cnnn2CCCC1=O | . | . | -11
CC(C)NC(=O)Nc1ccc2c(c1)CC(=O)N([C@H](C)CO)C[C@@H](C)[C@H](CN(C)S(=O)(=O)c1ccc(Cl)cc1)O2 | 1 | 7 | -15
COc1ccc(NC(=O)Nc2ccc3c(c2)CC(=O)N([C@H](C)CO)C[C@H](C)[C@H](CN(C)Cc2ccc(C(=O)Nc4ccccc4N)cc2)O3)cc1 | . | 45 | ?
C[C@@H]1CN([C@H](C)CO)C(=O)c2cc(NC(=O)C3CC3)ccc2O[C@H]1CN(C)S(=O)(=O)c1cn(C)cn1 | -1 | 2 | 7
CC(C)NC(=O)N(C)C[C@@H]1Oc2ccc(NC(=O)C3CCCCC3)cc2CC(=O)N([C@H](C)CO)C[C@H]1C | . | 10 | -18
C[C@H](CO)N1C[C@H](C)[C@H](CN(C)C(=O)Nc2ccc(F)cc2)Oc2ccc(NC(=O)C3CC3)cc2CC1=O | -1 | -5 | -21
COc1ccc(NC(=O)Nc2ccc3c(c2)C(=O)N([C@H](C)CO)C[C@@H](C)[C@H](CN(C)S(C)(=O)=O)O3)cc1 | . | 2 | -2
COc1ccc(S(=O)(=O)N(C)C[C@@H]2Oc3c(NC(=O)c4nc5ccccc5s4)cccc3C(=O)N([C@H](C)CO)C[C@@H]2C)cc1 | 0 | -50 | 70*
CC(C)NC(=O)N(C)C[C@H]1Oc2ccc(NC(=O)c3ccncc3)cc2C(=O)N([C@@H](C)CO)C[C@@H]1C | . | -3 | -5
CC(C)NC(=O)Nc1ccc2c(c1)C(=O)N([C@H](C)CO)C[C@H](C)[C@H](CN(C)CC1CCCCC1)O2 | 0 | . | 8
C[C@@H]1CCCCO[C@H](CN(C)C(=O)Nc2ccc3c(c2)OCO3)[C@@H](C)CN([C@@H](C)CO)C(=O)c2cc(NC(=O)C3CCCCC3)ccc2O1 | 1 | . | .
C[C@@H]1CN([C@H](C)CO)C(=O)Cc2cc(NC(=O)Nc3ccc(F)cc3)ccc2O[C@@H]1CN(C)Cc1ccc(Oc2ccccc2)cc1 | 0 | -53 | 71*
C[C@H](CO)N1C[C@H](C)[C@H](CN(C)C(=O)Nc2cccc3ccccc23)Oc2ncc(-c3cccc(F)c3)cc2C1=O | 0 | . | 32
Cc1ccc(S(=O)(=O)Nc2ccc3c(c2)C(=O)N([C@H](C)CO)C[C@H](C)[C@H](CN(C)Cc2ccc(C(F)(F)F)cc2)O3)cc1 | 0 | -18 | 69*
C[C@@H]1CN([C@@H](C)CO)C(=O)c2cccc(NC(=O)c3nc4ccccc4s3)c2O[C@@H]1CN(C)S(=O)(=O)c1ccc(F)cc1 | -1 | -11 | 35

Screens: PubChem BioAssay, Broad Institute
